Values after ≈ are worked out from the molar mass of the structure shown. Active and inactive are the calls of the source. The rule behind the calls is not given here.
What was measured:
[1] = Protein binding in human plasma at 10 uM after 6 hrs by UPLC based equillibrium dialysis method; format: ADME, cell-free; settings: read-out: PPB (converted)
[2] = AUC (0 to last) in ICR mouse peritonitis model infected with methicillin resistant Staphylococcus aureus ATCC 27660 at 10 mg/kg, iv administered as single dose measured up to 8 hrs by UPLC analysis; format: ADME, organism-based; parameters: dose 10 mg/kg, time 0 - last, route intravenous; settings: ICR, in vivo
In short: (§1)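 Fast PK: female ICR mice (n = 2 per time point) given single tail-vein iv injection at 5, 10 or 20 mg/kg in 25% DMSO/65% propylene glycol/10% water (2.5, 5 or 10 mg/mL); terminal cardiac blood at 5 min, 40 min, 2, 4, 8 h; plasma analysed by UPLC with internal standard calibration.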

[3] = Clearance in ICR mouse peritonitis model infected with methicillin resistant Staphylococcus aureus ATCC 27660 at 10 mg/kg, iv administered as single dose measured up to 8 hrs by UPLC analysis; format: ADME, organism-based; settings: in vivo; in short: as §1
HepG2 = test: Cytotoxicity against human HepG2 cells incubated for 16 hrs by XTT assay; format: cell-based; settings: HepG2, 16 h
In short: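 HepG2 cells were tested with an XTT viability read-out, in triplicate. IC50 was obtained by nonlinear regression.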

Staphylococcus aureus [4] = test: Antibacterial activity against methicillin resistant Staphylococcus aureus ATCC 27660 infected in iv dosed ICR mouse model of peritonitis assessed as mouse survival administered at 30 mins and 4.5 hrs post infection measured for 48 hrs; format: functional; settings: ATCC 27660, iv
[5] = Hemolytic activity against human RBC at 64 ug/ml relative to control; format: ADME, cell-based, Erythrocyte; settings: red blood cells, read-out: Activity
In short: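 Hemolysis was measured at a fixed 64 μg/mL on a 10% red-cell suspension from heparinized human blood. Triton-X served as the positive control, and results are given as percent hemolysis.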

Staphylococcus aureus [6] = test: Antibacterial activity against mecA-positive multidrug resistant Staphylococcus aureus COL NRS100 incubated for 16 to 20 hrs by microdilution method; format: functional
Staphylococcus aureus [7] = test: Antibacterial activity against mecA-positive multidrug resistant Staphylococcus aureus NRS119 incubated for 16 to 20 hrs by microdilution method; format: functional
Staphylococcus aureus [8] = test: Antibacterial activity against mecA-positive multidrug resistant Staphylococcus aureus NRS120 incubated for 16 to 20 hrs by microdilution method; format: functional
Staphylococcus aureus [9] = test: Antibacterial activity against vancomycin/methicillin-resistant Staphylococcus aureus VRS1 clinical isolate incubated for 16 to 20 hrs by microdilution method; format: functional
Staphylococcus aureus [10] = test: Antibacterial activity against vancomycin/methicillin-resistant Staphylococcus aureus VRS2 clinical isolate incubated for 16 to 20 hrs by microdilution method; format: functional
[11] = test system: Staphylococcus epidermidis; test: Antibacterial activity against Staphylococcus epidermidis ATCC 35547 incubated for 16 to 20 hrs by microdilution method; format: functional
In short: (§2)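 CLSI broth microdilution. 2-fold serial dilutions were made in cation-adjusted Mueller–Hinton broth, with 5% lysed horse blood added for Streptococcus strains, in triplicate. Inoculum 5×10^5 CFU/mL. Plates incubated 36 °C for 16–20 h. MIC taken as the lowest concentration visibly inhibiting growth.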

[12] = test system: Staphylococcus haemolyticus; test: Antibacterial activity against Staphylococcus haemolyticus ATCC 29970 incubated for 16 to 20 hrs by microdilution method; format: functional
Streptococcus oralis = test: Antibacterial activity against Streptococcus oralis ATCC 9811 incubated for 16 to 20 hrs by microdilution method; format: functional; in short: as §2
Streptococcus pyogenes = test: Antibacterial activity against Streptococcus pyogenes ATCC 49399 incubated for 16 to 20 hrs by microdilution method; format: functional; in short: as §2
Bacillus cereus = test: Antibacterial activity against Bacillus cereus ATCC 13061 incubated for 16 to 20 hrs by microdilution method; format: functional; in short: as §2
Bacillus licheniformis = test: Antibacterial activity against Bacillus licheniformis ATCC 12759 incubated for 16 to 20 hrs by microdilution method; format: functional; in short: as §2
Enterococcus faecalis [13] = test: Antibacterial activity against methicillin-susceptible Enterococcus faecalis ATCC 29212 incubated for 16 to 20 hrs by microdilution method; format: functional; in short: as §2
Enterococcus faecalis [14] = test: Antibacterial activity against vancomycin-resistant Enterococcus faecalis 99 clinical isolate incubated for 16 to 20 hrs by microdilution method; format: functional
Enterococcus faecium = test: Antibacterial activity against Enterococcus faecium NCTC 7171 incubated for 16 to 20 hrs by microdilution method; format: functional; in short: as §2
Staphylococcus aureus [15] = test: […] activity against multidrug resistant Staphylococcus aureus ATCC 27660; format: functional; settings: read-out: MBC99.9
Staphylococcus aureus [16] = test: […] activity against methicillin-resistant Staphylococcus aureus NRS70; format: functional; settings: read-out: MBC99.9
[17] = Oral bioavailability in ICR mouse peritonitis model infected with methicillin resistant Staphylococcus aureus ATCC 27660 at 10 mg/kg administered as single dose through gavage by UPLC analysis; format: ADME, organism-based; settings: ICR, in vivo
In short: (§3)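 Female ICR mice, single 10 mg/kg oral gavage in 25% DMSO/55% propylene glycol/20% PBS (2.5 mg/mL); n = 3 per time point; terminal blood 0.5–30 h; plasma protein-precipitated with acetonitrile containing internal standard, quantified by UPLC-UV or MRM against mouse-plasma calibration curve (0–50 μg/mL).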

[18] = AUC (0 to last) in ICR mouse peritonitis model infected with methicillin resistant Staphylococcus aureus ATCC 27660 at 10 mg/kg, po administered as single dose through gavage measured after 30 hrs by UPLC analysis; format: ADME, organism-based; parameters: dose 10 mg/kg, time 0 - last, route oral; settings: ICR, in vivo; in short: as §3
[19] = AUC (0 to infinity) in ICR mouse peritonitis model infected with methicillin resistant Staphylococcus aureus ATCC 27660 at 10 mg/kg, iv administered as single dose by UPLC analysis; format: ADME, organism-based; parameters: dose 10 mg/kg, time infinity, route intravenous; settings: ICR, in vivo
[20] = AUC (0 to infinity) in ICR mouse peritonitis model infected with methicillin resistant Staphylococcus aureus ATCC 27660 at 10 mg/kg, po administered as single dose through gavage by UPLC analysis; format: ADME, organism-based; parameters: dose 10 mg/kg, route oral, time infinity; settings: ICR, in vivo; in short: as §3
[21] = Cmax in ICR mouse peritonitis model infected with methicillin resistant Staphylococcus aureus ATCC 27660 at 10 mg/kg, po administered as single dose through gavage measured at 1 hr post dose by UPLC analysis; format: ADME, organism-based; parameters: dose 10 mg/kg, route oral; settings: in vivo
Mus musculus = test: Tmax in ICR mouse peritonitis model infected with methicillin resistant Staphylococcus aureus ATCC 27660 at 10 mg/kg, po administered as single dose through gavage by UPLC analysis; format: ADME, organism-based; settings: in vivo; in short: as §3
[22] = Volume of distribution in ICR mouse peritonitis model infected with methicillin resistant Staphylococcus aureus ATCC 27660 at 10 mg/kg, iv administered as single dose measured up to 24 hrs by UPLC analysis; format: ADME, organism-based; settings: ICR, in vivo
[23] = Terminal half life in ICR mouse peritonitis model infected with methicillin resistant Staphylococcus aureus ATCC 27660 at 10 mg/kg, iv administered as single dose by UPLC analysis; format: ADME, organism-based; settings: ICR, in vivo, read-out: beta t1/2
[24] = Terminal half life in ICR mouse peritonitis model infected with methicillin resistant Staphylococcus aureus ATCC 27660 at 10 mg/kg, po administered as single dose through gavage by UPLC analysis; format: ADME, organism-based; settings: ICR, in vivo, read-out: beta t1/2; in short: as §3
Staphylococcus aureus [25] = test: Antibacterial activity against methicillin-resistant Staphylococcus aureus NRS70 in ICR mouse neutropenic thigh infection model assessed as reduction in bacterial load at 20 mg/kg, sc tid administered every 8 hrs starting from 1 hr post infection and measured 7 hrs post last dose; format: functional, organism-based
In short: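 Female ICR mice (n = 8 per group) made neutropenic with ip cyclophosphamide 200 mg/kg at 4 days and 1 day pre-infection; 100 μL NRS70 (~1×10^6 CFU/mL in brain–heart infusion) injected im into right thigh; sc doses at 1, 9, 17 h; thighs harvested at 24 h, homogenized, plated in triplicate on LB agar; log10 CFU/g.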

[26] = Plasma concentration in ICR mouse neutropenic thigh model of methicillin-resistant Staphylococcus aureus NRS70 infection at 20 mg/kg, sc tid administered every 8 hrs starting from 1 hr post infection and measured 7 hrs post last dose by UPLC analysis; format: ADME, organism-based
In short: (§4)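 Neutropenic thigh model (cyclophosphamide 200 mg/kg ip, NRS70 im), sc doses at 1, 9 and 17 h; at 24 h cardiac blood and uninfected thigh taken (n = 8 per group); thigh homogenate supernatant and plasma acetonitrile-quenched with internal standard, analysed by UPLC with MRM detection.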

[27] = Drug level in uninfected thighs of ICR mouse neutropenic thigh model of methicillin-resistant Staphylococcus aureus NRS70 infection at 20 mg/kg, sc tid administered every 8 hrs starting from 1 hr post infection and measured 7 hrs post last dose by UPLC analysis; format: ADME, organism-based; settings: read-out: Drug uptake; in short: as §4
Klebsiella pneumoniae = test: Antibacterial activity against Klebsiella pneumoniae ATCC 700603 incubated for 16 to 20 hrs by microdilution method; format: functional; in short: as §2
Acinetobacter baumannii = test: Antibacterial activity against Acinetobacter baumannii ATCC 17961 incubated for 16 to 20 hrs by microdilution method; format: functional; in short: as §2
Pseudomonas aeruginosa = test: Antibacterial activity against Pseudomonas aeruginosa […] incubated for 16 to 20 hrs by microdilution method; format: functional; in short: as §2
Escherichia coli = test: Antibacterial activity against Escherichia coli ATCC 25922 incubated for 16 to 20 hrs by microdilution method; format: functional; in short: as §2
Klebsiella aerogenes = test: Antibacterial activity against Enterobacter aerogenes ATCC 35029 incubated for 16 to 20 hrs by microdilution method; format: functional; in short: as §2

SMILES: N#Cc1ccc(/C=C/c2nc3ccccc3c(=O)n2-c2cccc(C(=O)O)c2)cc1
- fraction unbound at 6 h, 10 µM [1]: 0.035
- AUC(0-t) at 8 h [2]: 19700 ng·h/mL
- clearance [3]: 6.9 mL/min/kg
- IC50 (HepG2): 62.9 µg/mL (≈ 160 µM)
- ED50 (Staphylococcus aureus [4]): 9.4 mg/kg
- hemolysis at 64 ug/ml [5]: < 1%
- MIC (Staphylococcus aureus [6]): 16 µg/mL (≈ 40.7 µM)
- MIC (Staphylococcus aureus [7]): 8 µg/mL (≈ 20.3 µM)
- MIC (Staphylococcus aureus [8]): 8 µg/mL (≈ 20.3 µM)
- MIC (Staphylococcus aureus [9]): 16 µg/mL (≈ 40.7 µM)
- MIC (Staphylococcus aureus [10]): 2 µg/mL (≈ 5.08 µM)
- MIC [11]: 1 µg/mL (≈ 2.54 µM)
- MIC [12]: 1 µg/mL (≈ 2.54 µM)
- MIC (Streptococcus oralis): > 128 µg/mL
- MIC (Streptococcus pyogenes): > 128 µg/mL
- MIC (Bacillus cereus): > 128 µg/mL
- MIC (Bacillus licheniformis): > 128 µg/mL
- MIC (Enterococcus faecalis [13]): > 128 µg/mL
- MIC (Enterococcus faecalis [14]): > 128 µg/mL
- MIC (Enterococcus faecium): > 128 µg/mL
- MBC (Staphylococcus aureus [15]): 64 µg/mL (≈ 163 µM)
- MBC (Staphylococcus aureus [16]): 32 µg/mL (≈ 81.3 µM)
- bioavailability [17]: 50%
- AUC(0-t) at 30 h [18]: 6800 ng·h/mL
- AUC(0-inf) [19]: 24300 ng·h/mL
- AUC(0-inf) [20]: 12300 ng·h/mL
- Cmax [21]: 1300 ng/mL
- Tmax (Mus musculus): 1 h
- Vd [22]: 0.3 L/kg
- half-life [23]: ≥ 20 h
- half-life [24]: > 20 h
- Activity (Staphylococcus aureus [25]): inactive
- concentration at 7 h [26]: 1130 ng/mL
- concentration at 7 h [27]: 24 ng/mL
- MIC (Klebsiella pneumoniae): ≥ 16 µg/mL
- MIC (Acinetobacter baumannii): ≥ 16 µg/mL
- MIC (Pseudomonas aeruginosa): ≥ 16 µg/mL
- MIC (Escherichia coli): ≥ 16 µg/mL
- MIC (Klebsiella aerogenes): ≥ 16 µg/mL

— ChEMBL document CHEMBL3817745, “Structure-Activity Relationship for the 4(3H)-Quinazolinone Antibacterials” (J Med Chem, 2016)
